Bioassay records as filed in PubChem BioAssay.
Sampled rows, rich in hits. Any-hit rate of the full collection: about 3.8%.
KCNQ1 block: inhibitors of human KCNQ1 channel, primary screen, cell-based, thallium flux, high-throughput; 310,000 tested, 1.3% active; CHO-K1 KCNQ1, FluxOR thallium flux fluorescence; active compounds read high; Potassium voltage-gated channel subfamily KQT member 1 (Homo sapiens), P51787; B-score at 10 µM;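 active means compounds whose thallium flux B-score, printed positive for inhibition, exceeds three library SD while starting fluorescence stays within three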;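 further: channel opened by potassium depolarization with thallium stimulus after 20 min compound exposure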
hERG rescue: hERG rescue from dofetilide block, primary screen, cell-based, CHO-hERG, FluxOR thallium flux, dofetilide IC70; Voltage-gated inwardly rectifying potassium channel KCNH2 (Homo sapiens), Q12809; dofetilide IC70 present; activation (rescue from dofetilide block), less the hit threshold, % at 10 µM; 310,000 tested, 0.51% active; AID 1511, 2009;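 active means activation above the mean of controls blocked by dofetilide plus 5 SD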;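 further: thallium influx through hERG after potassium depolarization seen as dye fluorescence rise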
KCNK3 block: human KCNK3 channel inhibitors, primary screen, CHO cells, FluxOR thallium flux, B-score. B-score at 10 µM. AID 602410, 2012. Potassium channel subfamily K member 3 (Homo sapiens), O14649. 340,000 tested, 0.84% active. FluxOR fluorescence; active compounds read low;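 active means B-score under library mean minus 4 SD, starting fluorescence ratio at most library mean plus 5 SD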;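 further: more negative B-score means stronger inhibition of thallium flux through KCNK3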
Kir21 block: inhibitors of mouse Kir2.1 inward-rectifier potassium channel. Inward rectifier potassium channel 2 (Mus musculus), P35561. HEK293-Kir2.1, FluxOR thallium flux fluorescence; active compounds read low. B-score at 10 µM. 310,000 tested, 0.85% active. AID 1672, 2009;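 active means fluorescence ratio B-score at or below minus 3 SD of library scores, with starting-brightness B-score within 2 SD, cut at about -4.2 in these data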;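 further: channel flux triggered by added potassium and thallium sulfate stimulus; B-score of peak minus minimum fluorescence over baseline after thallium stimulus; more negative B-score means stronger Kir2.1 block with less thallium influx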
KCNQ1 act: potentiators or activators of KCNQ1 channel, primary screen, cell-based, thallium flux, high-throughput | Potassium voltage-gated channel subfamily KQT member 1 (Homo sapiens), P51787 | CHO-K1 KCNQ1, thallium flux FluxOR fluorescence; active compounds read high | B-score at 10 µM | 310,000 tested, 0.35% active | AID 2648, 2010;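 active means fluorescence ratio B-score, a plate-corrected score, at least three library SD, with initial intensity B-score within 5 SD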
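Material: CHO-K1 cells stably expressing KCNQ1. Medium: assay buffer for compound exposure, DMSO matched across wells. Reagent: K+/Tl+ depolarizing stimulus. Compound dosing: single-concentration screen. Times: 37 °C overnight plating, 90-min dark dye load, 20-min compound pretreatment. Technique: FluxOR Tl+ flux fluorescence.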
KCNK9 inh: KCNK9 potassium channel inhibitors, primary screen, HEK293 cells, thallium flux; Potassium channel subfamily K member 9 (Homo sapiens), Q9NPC2; FluxOR thallium flux fluorescence; active compounds read low; B-score at 10 µM; 310,000 tested, 1.2% active; AID 488922, 2010;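 active means ratio B-score over 3 SD below the library mean, with starting fluorescence within 5 SD of its mean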;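 further: negative B-score means less thallium flux so channel inhibition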
Active calls of the source: *; i = inactive; · = no result shown.

SMILES | KCNQ1 block | hERG rescue | KCNK3 block | Kir21 block | KCNQ1 act | KCNK9 inh
CCOc1ccc(NC(=O)CN(c2cc(C)cc(C)c2)S(=O)(=O)c2c(C)noc2C)cc1 | i | -2 | i | 0 | i | i
Nc1c(C(=O)NCC2CCCO2)sc2nc3c(c(-c4ccco4)c12)CC/C3=C\c1ccco1 (configuration not stated) | · | · | -12* | · | · | ·
Nn1c(SCC(=O)Nc2ccccc2F)nnc1-c1cccs1 | i | -8 | i | -1 | i | i
COc1ccc(-c2csc(NC(=O)Cc3ccccc3F)n2)c(OC)c1 | i | -7 | i | 0.85 | i | -6.9*
O=C(CSc1nnc(COc2ccc(F)cc2)o1)N1c2ccccc2CCc2ccccc21 | i | -10 | i | 1.6 | i | -13*
CC1(c2ccccc2)CC(c2ccccc2)=Nc2nonc2N1 (configuration not stated) | i | -10 | i | -4.4* | i | i
CC(=O)C1=C(C)NC(SCC(=O)c2ccc(C)cc2)=C(C#N)C1c1ccco1 (configuration not stated) | 6* | -12 | · | 1.6 | i | i
Cc1ccc(S(=O)(=O)Nc2cc(C(C)C)c(O)cc2C)cc1 | i | -10 | i | -6.5* | i | i
COc1cccc(OC)c1/C(O)=C(\C#N)c1nc2ccccc2[nH]1 | i | -3 | i | 0.91 | i | -7.7*
Cc1cc(C)c(O)c(NC(=S)NC(=O)Cc2ccccc2)c1 | i | 4.8* | i | 2.4 | i | i
CCc1ccc2c(CN3CCN(S(=O)(=O)c4ccccc4F)CC3)cc(=O)oc2c1 | · | · | i | · | · | ·
COc1ccc(C(=O)NC(C)CCn2cccn2)cc1OC1CCN(C(C)C)CC1 (configuration not stated) | i | -3 | i | 0.21 | i | i
Cc1cccc(NC(=S)c2nc3ccccc3s2)c1 | i | 43* | i | -2 | 10* | i
O=C1C=CC(=O)c2c(O)c(N3CCN(CCOCCO)CC3)c(Br)c(O)c21 | · | · | -11* | · | · | ·
COc1ccc(CN2[C@@H](CC(=O)O)c3ccc(C(F)(F)F)cc3S2(=O)=O)cc1 | i | -3 | · | -0.26 | i | i
O=C(NC(=S)Nc1cc(C(F)(F)F)ccc1Cl)c1ccccc1 | i | 4.7* | i | 1.3 | i | i
CCN(CCCn1c(=S)[nH]c2ncccc2c1=O)c1ccccc1 | i | 38* | i | 1.9 | i | i
O=C(CN1CCN(c2cccc(Cl)c2)CC1)c1ccc(O)cc1O | i | 0 | i | -0.04 | i | i
Cn1c(=O)[nH]c(=O)c2c1nc(SCCO)n2CC(O)COc1ccccc1 (configuration not stated) | i | -7 | i | 0.04 | i | i
C=CCn1c(SCC(=O)c2ccc(O)c(O)c2)nnc1-c1cccc(OC)c1 | · | · | i | · | · | ·
CCC(C)NC(=O)CCc1c(C)nc2c(c(C)nn2-c2ccccc2)c1C (configuration not stated) | i | -11 | i | 0.61 | i | i
S=c1[nH]c(-c2ccccc2)cn1/N=C/c1cccc2ccccc12 | i | 69* | i | 1.4 | 14* | i
CC1=Nc2ccccc2N=C(NC(=O)c2ccccc2)C1c1ccc(Cl)cc1 (configuration not stated) | 12* | -3 | i | 0.41 | i | i
O=C(N/N=C/c1sc(N2CCOCC2)nc1-c1ccccc1)c1ccc(O)cc1 | 7* | -12 | i | 0.27 | i | i
COc1ccccc1C(=O)NC(=O)COC(=O)CNC(=O)c1ccc(Cl)c([N+](=O)[O-])c1 | i | -17 | i | 1.9 | i | i
SMILES | KCNQ1 block | hERG rescue | KCNK3 block | Kir21 block | KCNQ1 act | KCNK9 inh
O=C(/C=C/c1ccccc1)NC(=S)Nc1ccc(N2CCOCC2)c(Cl)c1 | i | -11 | i | 0.74 | i | i
CN(C)CCNC(=O)/C(=C/c1ccc(-c2ccc(Cl)cc2)o1)NC(=O)c1ccccc1 | i | -25 | i | -1.6 | i | i
COc1ccc(OCC(=O)Nc2c(C(=O)N(CCN(C)C)Cc3ccco3)oc3ccccc23)cc1 | i | -24 | i | -2.7 | i | i
O=C(O)CC(NC(=O)C1CCCCC1)c1cc([N+](=O)[O-])ccc1Cl (configuration not stated) | 12* | -17 | i | 0.31 | i | i
COc1ccccc1NC(=O)c1ccc(S(=O)(=O)N(C)c2ccccc2)cc1 | · | · | i | · | · | ·
COc1ccc(CN(C)Cc2nc(Cc3cccc(F)c3)no2)c2cccnc12 | i | -27 | i | -1.6 | i | i
CN(C(=O)CN1C(=O)/C(=C/c2ccccc2F)SC1=S)C1CCS(=O)(=O)C1 (configuration not stated) | i | -8 | i | 0.75 | i | i
COc1ccc(N(CC(=O)Nc2cccnc2)S(=O)(=O)c2ccccc2)cc1Cl | i | -10 | i | -0.32 | i | i
Cc1noc(C)c1S(=O)(=O)NCc1cccc(Cl)c1 | · | · | -11* | · | · | ·
CS/C(=N\S(=O)(=O)c1ccc(Cl)cc1)c1ccccc1 | i | -3 | i | -5.3* | i | i
O=C(NC(=S)Nc1ccccc1)c1csnn1 | i | 63* | i | 1.9 | 116* | i
c1ccc(N2CC3CCc4ccccc4C3=N2)cc1 (configuration not stated) | i | -4 | i | -0.25 | i | i
CCOc1ncccc1C(=O)NNC(=O)c1ccc(NS(=O)(=O)c2cccs2)cc1 | i | -13 | i | 1.7 | i | i
COc1cc(/C=N/O)cc(Br)c1OCC(=O)NCc1ccccc1 | i | -7 | i | -6* | i | i
Cc1ccc(OCC(=O)N[C@@H](C)c2nnc3ccccn23)cc1C | i | -6 | i | -1.3 | i | i
CSCCC(NC(=O)c1ccco1)C(=O)NCC(C)(C)N1CCOCC1 (configuration not stated) | · | · | i | · | · | ·
O=C(Nc1ccn(Cc2cccc3ccccc23)n1)c1cccnc1 | i | -6 | i | -1 | i | i
O=C(Cc1cccc2ccccc12)NCC(=O)N1CCN(Cc2cccc(C(F)(F)F)c2)CC1 | · | · | i | · | · | ·
